Several values for one entry are separate records, joined by “and”; a condition that tells them apart may be missing. Equal values may be shown once. Activity calls are given as the source filed them. Unless noted, no stated cut-off is given here; in the data, active means inhibition above about 30%; inactive means the rest.
Assays:
[1] = reduced viability of SK-BR-3 breast cancer cells – cell-based, 24 h, human, pilot screen (AID 572;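 active means viability at or below 10% of carrier control in both of two separate runs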;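 further: compound exposure lasted between 18 and 24 h rather than exactly 24 h; 100% = carrier-treated control wells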); settings: SK-BR-3 viability, CellTiter-Glo luminescence, at 10 µM, stronger effect = lower value
[2] = HUVEC growth inhibition – cell-based, human, primary screen (AID 575;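 active means viability at or below 30% in both replicate assays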;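 further: 100% = median of untreated cell wells with 0.1% DMSO on each plate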); settings: HUVEC proliferation, CellTiter-Glo luminescence, 72 h; at 10 µM; stronger effect = lower value
In short: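 Test system: HUVEC primary cells. Quantity: 1250 endothelial cells in each well. Dosing: single-point 10 µM, DMSO 0.1% final. Incubation: 72 h treatment at 37 °C. Measured by: CTG luminescence. Control set: DMSO cell controls and MePR drug controls. Plate: collagen-coated 384-well format.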

[3] = H69AR cell proliferation blockers – human, duplicate replicates, primary screen (AID 580;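 active means viability at or under a set limit in both replicates, limit being median viability minus 3 SD, cut at about 48% in these data, passing the limit was not always enough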;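 further: 100% = mean luminescence of untreated wells and 0% = no signal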); settings: H69AR lung tumor cells viability, ATP luminescence, 72 h; at 10 µM; stronger effect = lower value
[4] = MRP1 drug-resistance reversers in H69AR cells – cell-based, doxorubicin co-treatment, pilot screen (AID 601;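 active means viability loss from added drug above about 55%, and viability with drug at most 40%, in both replicates, limit read from the data, passing the limit was not always enough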); settings: CellTiter-Glo, 72 h, at 10 µM; for differential viability (reversal): stronger effect = higher value
[5] = yeast transport mutant growth inhibition pilot in 384-well plates, post-Golgi transport modulator project (AID 636; in the data active means inhibition above about 31%); settings: absorbance 615 nm, about 18 h, stronger effect = higher value
[6] = growth suppression of yeast trafficking mutant, preliminary HTS, modulators of trafficking downstream of Golgi apparatus project, 1536-format plate, OD 615 nm (AID 637); settings: yeast transport mutant growth, absorbance 615 nm, 18 h; stronger effect = higher value
[7] = H69AR cells + 2 uM doxorubicin, measured here: viability with 2 uM doxorubicin, stronger effect = lower value
[8] = H69AR cells, compound alone cytotoxicity

Compound	viability [1]	viability [2]	viability [3]	differential viability (reversal) ([4]; H69AR cells + 2 uM doxorubicin)	viability [4, 7]	viability [4, 8]	inhibition [5]	inhibition [6]
O=C(C1CCN(S(=O)(=O)c2cnc[nH]2)CC1)N1CCN(c2ncccn2)CC1	112% (inactive)	111% (inactive)	102% (inactive)	19.5% (inactive)	82.8%	102%	-5.33% (inactive)	0% (inactive)
Cc1[nH]nc2c1C(CCc1ccccc1)C(C#N)=C(N)O2 (stereo not drawn)	104% (inactive)	94.2% (inactive)	90.2% (inactive)	-2.73% (inactive)	92.9%	90.2%	4.11% (inactive)	15.8% (inactive)
CCOc1ccc(-c2c(C#N)c(N)nc3c2c(=O)n(C)c(=O)n3C)cc1OC	114% (inactive)	86% (inactive)	94.7% (inactive)	2.56% (inactive)	92.1%	94.7%	-6.44% (inactive)	6.77% (inactive)
CC(C)(C)NC(=O)CN(Cc1cccs1)C(=O)c1csnn1	96% (inactive)	99.7% (inactive)	105% (inactive)	-2.3% (inactive)	108%	105%	-7.12% (inactive)	-0.36% (inactive)
CCOC(=O)c1sc(NC(=O)CSc2ncn(-c3ccccc3)n2)nc1C	109% (inactive)	97.5% (inactive)	82.9% (inactive)	-5.19% (inactive)	88.1%	82.9%	-7.95% (inactive)	3.09% (inactive)
CCC(C)NCC(O)COCc1ccc(Cl)cc1 (stereo not drawn)	89% (inactive)	101% (inactive)	99.7% (inactive)	11.5% (inactive)	88.2%	99.7%	0.52% (inactive)	-4.59% (inactive)
COCC(=O)N(C)c1nnc(-c2ccccn2)s1	83% (inactive)	111% (inactive)	105% (inactive)	13.6% (inactive)	91.3%	105%	-2.57% (inactive)	-1.09% (inactive)
Cc1cc(C)nc(SCCS(=O)Cc2ccc(Cl)cc2)n1 (stereo not drawn)	102% (inactive)	99.4% (inactive)	96.2% (inactive)	4.69% (inactive)	91.5%	96.2%	-2.34% (inactive)	-3.11% (inactive)
Cc1occc1-c1nnc(SCC(=O)N2CCOCC2)n1Cc1ccco1	106% (inactive)	114% (inactive)	101% (inactive)	-2.24% (inactive)	103%	101%	-2.93% (inactive)	5.09% (inactive)
CC(CN(C)Cc1ccccc1)OC(=O)c1ccc2c(c1)OCCO2 (stereo not drawn)	93% (inactive)	85.3% (inactive)	94.1% (inactive)	5.22% (inactive)	88.8%	94.1%	-7.67% (inactive)	1.29% (inactive)
CCN(CCO)C(=O)CC(c1ccccc1)c1cc(Br)ccc1O (stereo not drawn)	101% (inactive)	101% (inactive)	93.8% (inactive)	-3.22% (inactive)	97%	93.8%	-2.3% (inactive)	-3.09% (inactive)
CCN(CC)CC(=O)Nc1c(C)cccc1C	101% (inactive) and 123% (inactive)	97.3% (inactive) and 96.1% (inactive)	107% (inactive) and 101% (inactive)	15.8% (inactive) and 10.7% (inactive)	91.2% and 90%	107% and 101%	-3.38% (inactive)	-3.67% (inactive) and 1.67% (inactive)
COc1ccc(CCN(Cc2cc3cccc(C)c3[nH]c2=O)C(=O)N2CCCC2)cc1OC	106% (inactive)	104% (inactive)	98.8% (inactive)	1.51% (inactive)	97.3%	98.8%	-2.6% (inactive)	-0.36% (inactive)
CS(=O)(=O)N(CC(=O)N1CCCCCC1)c1ccc(Br)cc1	86% (inactive)	96.5% (inactive)	97.9% (inactive)	17.2% (inactive)	80.6%	97.9%	-7.47% (inactive)	-10% (inactive)
CC(C)n1c(NCc2c[nH]c3ccccc23)nc2ccccc21	91% (inactive)	79.6% (inactive)	74.8% (inactive)	-3.61% (inactive)	78.4%	74.8%	-9.45% (inactive)	-5.16% (inactive)
COc1cccc(NC(=O)N(CCCN2CCOCC2)C(C)c2cc3cccc(OC)c3o2)c1 (stereo not drawn)	65% (inactive)	99.9% (inactive)	93.2% (inactive)	-3.43% (inactive)	96.6%	93.2%	-8.08% (inactive)	-0.55% (inactive)
COC(=O)c1ccccc1OCC(=O)NC1CCCCC1	96% (inactive)	106% (inactive)	90.2% (inactive)	-1.72% (inactive)	91.9%	90.2%	-5.21% (inactive)	-6.77% (inactive)
O=C(C1CCCCC1)N1CC(=O)N2CCc3ccccc3C2C1 (stereo not drawn)	104% (inactive)	107% (inactive)	96.7% (inactive)	-3.46% (inactive)	100%	96.7%	-0.91% (inactive)	-0.83% (inactive)

Compound	viability [1]	viability [2]	viability [3]	differential viability (reversal) ([4]; H69AR cells + 2 uM doxorubicin)	viability [4, 7]	viability [4, 8]	inhibition [5]	inhibition [6]
CC(C)CN(CC(C)C)C(=O)CS(=O)(=O)Cc1ccccc1	87% (inactive)	98.8% (inactive)	91.4% (inactive)	3.15% (inactive)	88.2%	91.4%	-5.75% (inactive)	1.13% (inactive)
COc1ccc(OC)c(NC(=O)C23CCC(C)(C(=O)C2)C3(C)C)c1 (stereo not drawn)	72% (inactive)	101% (inactive)	102% (inactive)	-0.69% (inactive)	103%	102%	-6.3% (inactive)	-2.73% (inactive)
O=C1C2ON(c3ccc(Cl)cc3)C(c3ccco3)C2C(=O)N1c1ccccc1 (stereo not drawn)	116% (inactive)	81.4% (inactive)	100% (inactive)	8.97% (inactive)	91.2%	100%	-2.6% (inactive)	-3.61% (inactive)
Cc1cc2c(c(=O)n1C)C(Cc1ccccc1)C(C#N)=C(N)O2 (stereo not drawn)	95% (inactive)	109% (inactive)	95.1% (inactive)	9.48% (inactive)	85.6%	95.1%	-5.54% (inactive)	2.55% (inactive)
CCOc1ccccc1NC(=O)CSc1nnc2c(CC)c(C)nc(N)n12	104% (inactive)	113% (inactive)	96.3% (inactive)	-3.08% (inactive)	99.4%	96.3%	-5.81% (inactive)	-0.91% (inactive)
Cc1ccc(CNc2cc(-c3nn4c(C)nnc4s3)ccc2C)s1	88% (inactive)	45.1% (inactive)	58.8% (inactive)	18.3% (inactive)	40.5%	58.8%	-2.6% (inactive)	12.3% (inactive)
COc1ccc(NC(=O)Nc2ccccc2C)c(OC)c1	93% (inactive)	95.1% (inactive)	89% (inactive)	20.8% (inactive)	68.2%	89%	-4.8% (inactive)	-1.09% (inactive)
Fc1cccc(Nc2cc(-n3cccn3)ncn2)c1	95% (inactive)	72.5% (inactive)	89.6% (inactive)	-4.63% (inactive)	94.3%	89.6%	-7.81% (inactive)	-4.76% (inactive)
CCOC(=O)C1=C(N)OC2=C(C(=O)CC(C)(C)C2)C1c1ccco1 (stereo not drawn)	90% (inactive)	97.3% (inactive)	87.8% (inactive)	3.79% (inactive)	84%	87.8%	1.04% (inactive)	3.28% (inactive)
Cc1cnc(C(=O)Nc2nnc(C(C)C)s2)cn1	113% (inactive)	113% (inactive)	87.4% (inactive)	6.11% (inactive)	81.2%	87.4%	-0.26% (inactive)	-1.97% (inactive)
Cc1nc(-c2ccccc2)sc1C(N)=O	107% (inactive)	96.4% (inactive)	94.4% (inactive)	-12.1% (inactive)	106%	94.4%	-3.29% (inactive)	12.6% (inactive)
NS(=O)(=O)c1cc2c(cc1Cl)NC(CSCc1ccccc1)=NS2(=O)=O	115% (inactive)	89.2% (inactive)	92.6% (inactive)	2.97% (inactive)	89.6%	92.6%	-4.29% (inactive)	0.67% (inactive)
c1cncc(C2Nc3ccccc3-c3nc4ccccc4n32)c1 (stereo not drawn)	90% (inactive)	98.1% (inactive)	78.7% (inactive)	-12.2% (inactive)	90.9%	78.7%	-2.53% (inactive)	0.91% (inactive)
Cc1ccc(-n2c(C)cc3c2CCCC3=O)cc1	113% (inactive)	112% (inactive)	93.3% (inactive)	-0.79% (inactive)	94.1%	93.3%	-9.07% (inactive)	-3.09% (inactive)
Cn1c(=O)c2[nH]cnc2n(C)c1=O	101% (inactive)	107% (inactive)	97.4% (inactive)	5.22% (inactive)	92.1%	97.4%	-1.3% (inactive)	-2.83% (inactive)
COC(=O)c1cccc(Nc2cc(C)nc(-c3ccccc3O)n2)c1	69% (inactive)	62.3% (inactive)	64.4% (inactive)	-6.26% (inactive)	70.7%	64.4%	0% (inactive)	2.18% (inactive)
Cc1cc(C(=O)COC(=O)CCc2nc3ccccc3s2)c(C)n1C	94% (inactive)	116% (inactive)	101% (inactive)	-5.69% (inactive)	107%	101%	-3.7% (inactive)	-5.09% (inactive)
Cc1cc(=O)n2nc(N3CCC(C(=O)N4CCN(Cc5ccccc5)CC4)CC3)sc2n1	97% (inactive)	108% (inactive)	91.1% (inactive)	7.01% (inactive)	84.1%	91.1%	-3.24% (inactive)	-1.27% (inactive)

— PubChem BioAssay
